High-throughput results from PubChem.
TRPC6 inhibitor: blocks the mouse TRPC6 cation channel | B-score at 10 µM | actives 1.1% (n = 310,000) | HEK293-TRPC6, membrane potential dye, ACh-evoked depolarization; active compounds read low;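 active = B-score under library mean minus 3 SD, initial fluorescence not abnormally high, positive integrated signal ratio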;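 also: B-score derived from integrated fluorescence ratio over the kinetic read; more negative B-score means stronger inhibition of depolarization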
Target sequence (Q61143 whole entry, looked up): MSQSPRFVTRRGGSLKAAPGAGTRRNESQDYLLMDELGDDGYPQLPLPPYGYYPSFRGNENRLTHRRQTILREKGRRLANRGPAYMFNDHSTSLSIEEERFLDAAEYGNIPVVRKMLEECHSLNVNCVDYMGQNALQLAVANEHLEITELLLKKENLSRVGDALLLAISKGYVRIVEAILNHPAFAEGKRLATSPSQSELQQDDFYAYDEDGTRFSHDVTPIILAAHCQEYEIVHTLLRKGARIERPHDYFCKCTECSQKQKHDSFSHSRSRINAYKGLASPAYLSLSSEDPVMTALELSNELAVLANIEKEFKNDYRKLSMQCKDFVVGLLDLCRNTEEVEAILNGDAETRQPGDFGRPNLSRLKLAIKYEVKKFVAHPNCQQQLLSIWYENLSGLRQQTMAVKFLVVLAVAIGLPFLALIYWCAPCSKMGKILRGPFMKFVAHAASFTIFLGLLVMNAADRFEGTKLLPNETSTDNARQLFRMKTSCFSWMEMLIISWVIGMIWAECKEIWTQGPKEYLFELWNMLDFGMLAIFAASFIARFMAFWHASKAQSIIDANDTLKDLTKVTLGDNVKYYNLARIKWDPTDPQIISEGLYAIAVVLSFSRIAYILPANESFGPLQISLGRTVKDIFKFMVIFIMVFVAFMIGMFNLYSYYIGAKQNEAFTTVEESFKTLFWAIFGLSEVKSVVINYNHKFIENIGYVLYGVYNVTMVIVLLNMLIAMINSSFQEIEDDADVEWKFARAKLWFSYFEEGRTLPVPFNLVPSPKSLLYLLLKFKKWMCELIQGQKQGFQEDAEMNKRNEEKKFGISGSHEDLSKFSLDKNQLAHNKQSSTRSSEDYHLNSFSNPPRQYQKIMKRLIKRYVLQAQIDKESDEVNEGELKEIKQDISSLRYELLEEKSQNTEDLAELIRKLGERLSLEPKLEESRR
Pemphigus Ab inh: inhibitors of pemphigus antibody binding to human desmoglein-3; binding (percent of control), % at 10 µM; actives 0.48% (n = 310,000); DSG3-coupled beads, scFv-anti-DSG3-GFP binding, flow cytometry; active compounds read low;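 active = binding more than 3 SD below its plate's average and above zero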;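 also: hits lower antibody fragment binding to DSG3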
TRPC6 activator: activators of mouse TRPC6 channel | Q61143 | HEK293-TRPC6 membrane potential dye fluorescence; active compounds read high | B-score at 10 µM | actives 0.13% (n = 310,000) | AID 2550;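 active = B-score of the integrated fluorescence ratio above library mean plus 3 SD, and starting fluorescence ratio within library mean plus 5 SD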;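 also: higher score means more depolarization so channel activation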
TRPC4 potent: allosteric potentiators of mouse TRPC4 channel. actives 0.42% (n = 310,000). AID 2227. Q9QUQ5. B-score at 10 µM. HEK293 TRPC4beta/mu-opioid, DAMGO EC20, Fluo-4 Ca2+ flux; active compounds read high;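 active = B-score of calcium response area above 5 SD of library B-scores, with initial fluorescence ratio within 5 SD of library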
TRPC4 act: opens the mouse TRPC4 cation channel | AID 2237 | B-score at 10 µM | Q9QUQ5 | actives 0.49% (n = 310,000) | HEK293 TRPC4beta/mu-opioid, Fluo4 calcium fluorescence; active compounds read high;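 active = B-score above 5 SD of library B-scores, and initial fluorescence ratio not above library mean plus 5 SD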;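 also: positive B-score marks a calcium rise read as TRPC4 activation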
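system = HEK293 cells stably co-expressing mouse TRPC4beta and mu-opioid receptor | schedule = Fluo4 dye loading 45 min at room temperature, 110 s recording | measure = B-scored integrated calcium fluorescence ratio | signal = Fluo4 calcium-sensitive dye fluorescence, kinetic, 1 Hz baseline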
TRPC4 block: blocks the mouse TRPC4 cation channel; Q9QUQ5; HEK293 TRPC4beta/mu-opioid, DAMGO-evoked Fluo4 calcium flux; active compounds read low; B-score at 10 µM; actives 0.39% (n = 300,000); AID 2247;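 active = B-score over 3 SD under the library average, no early fluorescence shift, positive overall ratio signal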
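System: stable TRPC4beta/mu-opioid receptor HEK293 cells; Dosing: single-point compound dosing; Measured by: Fluo4 Ca2+ flux fluorescence; Read-out basis: per-well B score of integrated baseline-normalized Fluo4 ratio.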
A number is an active result; ! = a repeat was not active. A selection: hits, their analogues and other compounds. The true share with any hit is near 2.5%.

What do the screens show for `CCOP(=O)(OCC)C(O)c1ccc(N(C)C)cc1` (stereo not drawn)?
TRPC6 inhibitor: inactive; TRPC6 activator: inactive; TRPC4 potent: inactive; TRPC4 act: inactive; TRPC4 block: inactive

How did CN(C)CCCN=Cc1c(O)n(CCc2ccccc2)c(=O)[nH]c1=O do in these assays?
TRPC6 inhibitor: inactive; TRPC6 activator: inactive; TRPC4 potent: inactive; TRPC4 act: inactive; TRPC4 block: inactive

How did Cc1ccc(-n2cc(CNC(C)Cc3cnccn3)c(-c3cccc(C)c3)n2)cc1 (stereo not drawn) do in these assays?
TRPC6 inhibitor: inactive; Pemphigus Ab inh: inactive; TRPC6 activator: inactive; TRPC4 potent: inactive; TRPC4 act: 143; TRPC4 block: inactive

What do the screens show for `CN(C)C1=NP(N(C)C)(N(C)C)=NC(c2ccccc2)=N1`?
TRPC6 inhibitor: inactive; Pemphigus Ab inh: inactive; TRPC6 activator: inactive; TRPC4 potent: inactive; TRPC4 act: inactive; TRPC4 block: inactive

Results for Cc1ccc(Cl)cc1N1CCN(CCN)CC1 ?
TRPC6 inhibitor: inactive; Pemphigus Ab inh: inactive; TRPC6 activator: inactive; TRPC4 potent: inactive; TRPC4 act: 155; TRPC4 block: inactive

How did CC(=O)OC1(c2ccccc2)CCN(C2CCCCC2)CC1C (stereo not drawn) do in these assays?
TRPC6 inhibitor: inactive; Pemphigus Ab inh: inactive; TRPC6 activator: inactive; TRPC4 potent: inactive; TRPC4 act: inactive; TRPC4 block: -6

How did Clc1ccc2c(c1)C(OC1CN3CCC1CC3)c1ccccc1CS2 (stereo not drawn) do in these assays?
TRPC6 inhibitor: inactive; Pemphigus Ab inh: inactive; TRPC6 activator: inactive; TRPC4 potent: inactive; TRPC4 act: inactive; TRPC4 block: inactive

How did c1ccc(-c2ccc(CN3Cc4ccccc4-n4nncc4C3)cc2)cc1 do in these assays?
Pemphigus Ab inh: inactive

How did C#C[C@]1(O)CC[C@H]2[C@@H]3CCC4=Cc5nc6nc7ccccc7n6cc5C[C@]4(C)[C@H]3CC[C@@]21C do in these assays?
Pemphigus Ab inh: 63

What do the screens show for `CC(C)CCN1CCN(Cc2c(F)cccc2Cl)CC1CCO` (stereo not drawn)?
TRPC6 inhibitor: inactive; Pemphigus Ab inh: inactive; TRPC6 activator: inactive; TRPC4 potent: inactive; TRPC4 act: inactive; TRPC4 block: inactive

What do the screens show for `CCCCOC1OCN(C2CCCCC2)CC1(C)C` (stereo not drawn)?
Pemphigus Ab inh: inactive

What do the screens show for `C[C@H](N)CN1CCc2ccc(Br)cc21`?
TRPC6 inhibitor: inactive; Pemphigus Ab inh: inactive; TRPC6 activator: inactive; TRPC4 potent: inactive; TRPC4 act: inactive; TRPC4 block: inactive

How did CCN1CCN(Cc2cc(Br)cc(Br)c2O)CC1 do in these assays?
TRPC6 inhibitor: inactive; Pemphigus Ab inh: inactive; TRPC6 activator: inactive; TRPC4 potent: inactive; TRPC4 act: 200; TRPC4 block: inactive

How did CC1(C)CC(N(CCc2ccccc2)Cc2ccccc2)CCO1 (stereo not drawn) do in these assays?
TRPC6 inhibitor: inactive; Pemphigus Ab inh: inactive; TRPC6 activator: inactive; TRPC4 potent: inactive; TRPC4 act: inactive; TRPC4 block: -6

How did CCOC(=O)C1(CCc2ccccc2)CCN(Cc2cccc3cnccc23)CC1 do in these assays?
TRPC6 inhibitor: inactive; Pemphigus Ab inh: inactive; TRPC6 activator: inactive; TRPC4 potent: inactive; TRPC4 act: inactive; TRPC4 block: inactive

How did COc1cc(Br)cc(CN2CCN(C)CC2)c1O do in these assays?
TRPC6 inhibitor: inactive; Pemphigus Ab inh: inactive; TRPC6 activator: inactive; TRPC4 potent: inactive; TRPC4 act: inactive; TRPC4 block: inactive

How did O=C(c1ccc(Cl)cc1)C1CCCN(Cc2ccon2)C1 (stereo not drawn) do in these assays?
TRPC6 inhibitor: inactive; Pemphigus Ab inh: inactive; TRPC6 activator: inactive; TRPC4 potent: inactive; TRPC4 act: inactive; TRPC4 block: inactive

What do the screens show for `O=c1[nH]c(=S)n(C2CC2)c(O)c1C=Nc1ccc2c(c1)OCO2`?
TRPC6 inhibitor: inactive; Pemphigus Ab inh: inactive; TRPC6 activator: inactive; TRPC4 potent: inactive; TRPC4 act: inactive; TRPC4 block: inactive

Results for CCN1CCN(S(=O)(=O)c2ccc(Cl)c(C(=O)Nc3ccc(C(=O)N(CC)CC)cc3)c2)CC1 ?
TRPC6 inhibitor: inactive; Pemphigus Ab inh: inactive; TRPC6 activator: inactive; TRPC4 potent: inactive; TRPC4 act: 48; TRPC4 block: inactive

What do the screens show for `Clc1ccc(C2NCCc3[nH]cnc32)cc1` (stereo not drawn)?
TRPC6 inhibitor: inactive; Pemphigus Ab inh: inactive; TRPC6 activator: inactive; TRPC4 potent: inactive; TRPC4 act: inactive; TRPC4 block: inactive

What do the screens show for `COc1ccc(C(=O)C2CCCN(C3CSCCSC3)C2)c(OC)c1` (stereo not drawn)?
TRPC6 inhibitor: inactive; Pemphigus Ab inh: inactive; TRPC6 activator: inactive; TRPC4 potent: inactive; TRPC4 act: inactive; TRPC4 block: inactive

How did CCOC(=O)c1cnc(SCc2ccc(Cl)c(Cl)c2)nc1N1CC1 do in these assays?
Pemphigus Ab inh: inactive

Results for CCN1CCN(c2ccc([N+](=O)[O-])cc2C=C2C(=O)NC(=O)NC2=O)CC1 ?
TRPC6 inhibitor: inactive; Pemphigus Ab inh: inactive; TRPC6 activator: inactive; TRPC4 potent: 15; TRPC4 act: inactive; TRPC4 block: inactive

What do the screens show for `O=C1NC(=O)C2(CCCc3ccc(N(CCCl)CCCl)cc32)N1` (stereo not drawn)?
Pemphigus Ab inh: inactive

How did CNc1ccc2oc(C[C@H]3O[C@@]4(CC[C@H]3C)O[C@H]([C@H](C)C(=O)c3ccc[nH]3)[C@H](C)C[C@H]4C)nc2c1C(=O)O do in these assays?
TRPC6 inhibitor: inactive; Pemphigus Ab inh: inactive; TRPC6 activator: inactive; TRPC4 potent: inactive; TRPC4 act: 148; TRPC4 block: inactive

What do the screens show for `Nc1ccc(Cl)cc1C(=O)c1ccccc1Cl`?
TRPC6 inhibitor: inactive; Pemphigus Ab inh: inactive; TRPC6 activator: inactive; TRPC4 potent: 34; TRPC4 act: inactive; TRPC4 block: inactive

How did COc1cccc(CN2CCNCC2)c1 do in these assays?
TRPC6 inhibitor: inactive; Pemphigus Ab inh: inactive; TRPC6 activator: inactive; TRPC4 potent: inactive; TRPC4 act: inactive; TRPC4 block: inactive

What do the screens show for `COc1ccc(C(=O)C2CCCN(C3CSCCSC3)C2)c(C)c1` (stereo not drawn)?
TRPC6 inhibitor: inactive; Pemphigus Ab inh: inactive; TRPC6 activator: inactive; TRPC4 potent: inactive; TRPC4 act: 59; TRPC4 block: inactive

Results for COc1ccc(C(=O)C2CCCN(CCO)C2)c(C)c1 (stereo not drawn) ?
TRPC6 inhibitor: inactive; Pemphigus Ab inh: inactive; TRPC6 activator: inactive; TRPC4 potent: inactive; TRPC4 act: 51; TRPC4 block: inactive

How did FC(F)(F)c1ccc(CN2CCNCC2)cc1 do in these assays?
TRPC6 inhibitor: inactive; Pemphigus Ab inh: inactive; TRPC6 activator: inactive; TRPC4 potent: 17; TRPC4 act: inactive; TRPC4 block: inactive

Results for COC(=O)C1=C(c2ccccc2OCc2ccccc2)C[C@@H]2CC[C@H]1N2C(=O)NCc1ccc(C(C)(C)C)cc1 ?
Pemphigus Ab inh: inactive
